ChEMBL document CHEMBL3351653, “One-pot heterogeneous synthesis of Δ(3)-tetrahydrocannabinol analogues and xanthenes showing differential binding to CB(1) and CB(2) receptors” (Eur J Med Chem, 2014)

Tests used:
Cannabinoid receptor 1 = Cannabinoid receptor 1 (Homo sapiens, UniProt P21554); assay: Displacement of [3H]CP55940 from human cannabinoid CB1 receptor expressed in CHO-K1 cells by liquid scintillation counting; format: cell-based
Cannabinoid receptor 2 [1] = biological target: T1, Cannabinoid receptor 2 (Homo sapiens, UniProt P34972); assay: Displacement of [3H]CP55940 from human cannabinoid CB2 receptor expressed in CHO-K1 cells by liquid scintillation counting; format: cell-based
Cannabinoid receptor 2 [2] = biological target: T1, Cannabinoid receptor 2; assay: Partial agonist activity at human cannabinoid CB2 receptor expressed in CHO-K1 cells assessed as [S35]GTPgammaS binding by scintillation counting; format: functional, cell-based
Method in brief: (§1)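 CB2 membranes held on ice with […] and 0.1 nM [35S]-GTPγS in buffer with 0.5% fatty-acid-free BSA. GF/B filtration, washing in ice-cold 50 mM Tris-HCl pH 7.4 with 0.1% BSA, then scintillation counting. Specific binding is signal minus the excess-GTPγS residual. Three independent experiments in triplicate.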

Cannabinoid receptor 2 [3] = biological target: T1, Cannabinoid receptor 2; assay: Partial agonist activity at human cannabinoid CB2 receptor expressed in CHO-K1 cells assessed as [S35]GTPgammaS binding by scintillation counting relative to vehicle treated control; format: functional, cell-based
Method in brief: as §1, with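 “BSA. Reaction started by adding compound, vehicle or CP55940.” for “BSA.”, “residual. Results given as % of vehicle control.” for “residual.”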

Sequence of Cannabinoid receptor 1 (P21554 whole entry): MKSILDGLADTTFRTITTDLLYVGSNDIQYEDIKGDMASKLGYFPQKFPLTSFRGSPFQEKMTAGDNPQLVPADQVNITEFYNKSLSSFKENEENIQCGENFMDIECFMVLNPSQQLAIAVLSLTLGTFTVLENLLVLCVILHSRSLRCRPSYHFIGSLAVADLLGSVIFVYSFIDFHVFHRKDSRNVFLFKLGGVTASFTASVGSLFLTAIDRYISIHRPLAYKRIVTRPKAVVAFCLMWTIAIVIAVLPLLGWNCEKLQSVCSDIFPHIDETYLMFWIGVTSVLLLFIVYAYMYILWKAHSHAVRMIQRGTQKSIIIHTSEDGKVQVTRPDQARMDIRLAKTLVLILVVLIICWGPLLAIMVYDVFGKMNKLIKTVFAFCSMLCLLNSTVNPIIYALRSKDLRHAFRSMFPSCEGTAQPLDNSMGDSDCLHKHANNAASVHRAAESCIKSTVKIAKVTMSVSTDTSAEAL
T1 sequence (P34972 whole entry): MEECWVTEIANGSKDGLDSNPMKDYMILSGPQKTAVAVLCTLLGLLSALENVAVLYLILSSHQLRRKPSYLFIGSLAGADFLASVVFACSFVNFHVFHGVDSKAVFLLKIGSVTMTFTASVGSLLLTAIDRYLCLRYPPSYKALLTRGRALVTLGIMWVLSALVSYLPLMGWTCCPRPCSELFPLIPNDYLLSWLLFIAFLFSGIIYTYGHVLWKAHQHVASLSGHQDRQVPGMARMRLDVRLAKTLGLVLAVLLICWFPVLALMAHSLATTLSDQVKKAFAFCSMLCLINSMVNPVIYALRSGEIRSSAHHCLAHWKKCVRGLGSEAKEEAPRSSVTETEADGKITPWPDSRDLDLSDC

Structure (SMILES): C[C@@H]1CCC2=C(C1)Oc1cc(O)ccc1C2(C)C
- Ki (Cannabinoid receptor 1): > 10 µM
- Ki (Cannabinoid receptor 2 [1]): 4.2 µM

Structure (SMILES): Cc1cc(O)c2c(c1)OC1=C(CC[C@@H](C)C1)C2(C)C
- Ki (Cannabinoid receptor 1): > 10 µM
- Ki (Cannabinoid receptor 2 [1]): > 10 µM

Structure (SMILES): CCCCCc1cc(O)c2c(c1)OC1=C(CC[C@H](C)C1)C2(C)C
- Ki (Cannabinoid receptor 1): 2.1 µM
- Ki (Cannabinoid receptor 2 [1]): 0.18 µM
- EC50 (Cannabinoid receptor 2 [2]): 0.82 µM
- Emax (Cannabinoid receptor 2 [3]): 167%

Structure (SMILES): Cc1c(O)ccc2c1OC1=C(CC[C@@H](C)C1)C2(C)C
- Ki (Cannabinoid receptor 1): > 10 µM
- Ki (Cannabinoid receptor 2 [1]): 1 µM

Structure (SMILES): CCCCCc1cc(O)c2c(c1)OC(C)(C)C1=C2C[C@H](C)CC1
- Emax (Cannabinoid receptor 2 [3]): 133%

Structure (SMILES): Cc1cc(O)c2c(c1)OC(C)(C)C1=C2C[C@H](C)CC1
- Ki (Cannabinoid receptor 1): 1 µM
- Ki (Cannabinoid receptor 2 [1]): 0.66 µM

Structure (SMILES): Cc1c(O)ccc2c1OC(C)(C)C1=C2C[C@H](C)CC1
- Ki (Cannabinoid receptor 1): > 10 µM
- Ki (Cannabinoid receptor 2 [1]): > 10 µM

Structure (SMILES): CCCCCc1cc(O)c2c(c1)OC1=C(CC[C@@H](C)C1)C2(C)C
- Ki (Cannabinoid receptor 1): 1.1 µM
- Ki (Cannabinoid receptor 2 [1]): 0.47 µM
- EC50 (Cannabinoid receptor 2 [2]): 0.93 µM
- Emax (Cannabinoid receptor 2 [3]): 152%

Structure (SMILES): CCc1cc2c(cc1O)OC1=C(CC[C@@H](C)C1)C2(C)C
- Ki (Cannabinoid receptor 1): > 10 µM
- Ki (Cannabinoid receptor 2 [1]): 0.51 µM

Structure (SMILES): C[C@@H]1CCC2=C(C1)c1ccc(O)cc1OC2(C)C
- Ki (Cannabinoid receptor 1): > 10 µM
- Ki (Cannabinoid receptor 2 [1]): > 10 µM

Structure (SMILES): CCCCCc1cc(O)c2c(c1)OC(C)(C)C1=C2C[C@@H](C)CC1
- Emax (Cannabinoid receptor 2 [3]): 146%

Structure (SMILES): CCc1cc2c(cc1O)OC(C)(C)C1=C2C[C@H](C)CC1
- Ki (Cannabinoid receptor 1): > 10 µM
- Ki (Cannabinoid receptor 2 [1]): > 10 µM
